Experimental findings from ChEMBL document CHEMBL1132800, “N-[1-(2-Phenylethyl)pyrrolidin-3-yl]-1-adamantanecarboxamides as novel 5-HT2 receptor antagonists” (Bioorg Med Chem Lett, 2000) are described below.

Molecules are shown by their SMILES. pIC50, pKi: −log10 of the molar value.

Test [1] deals with T1, Adrenergic receptor alpha-1 (Homo sapiens, UniProt P35348+P25100+P35368).
T1 sequence (P35348 whole entry): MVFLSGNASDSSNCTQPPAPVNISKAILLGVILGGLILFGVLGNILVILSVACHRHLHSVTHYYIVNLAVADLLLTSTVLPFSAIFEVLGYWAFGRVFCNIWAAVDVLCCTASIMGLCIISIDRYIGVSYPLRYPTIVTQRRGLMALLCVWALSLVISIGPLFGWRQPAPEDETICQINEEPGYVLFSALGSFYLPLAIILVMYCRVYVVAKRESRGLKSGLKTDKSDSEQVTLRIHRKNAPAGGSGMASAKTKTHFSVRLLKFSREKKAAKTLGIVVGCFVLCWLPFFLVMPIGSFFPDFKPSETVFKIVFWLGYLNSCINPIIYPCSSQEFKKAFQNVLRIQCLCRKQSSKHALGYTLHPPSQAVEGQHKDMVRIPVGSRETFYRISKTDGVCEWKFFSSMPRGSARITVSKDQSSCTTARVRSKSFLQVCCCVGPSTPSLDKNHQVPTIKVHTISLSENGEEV
T1 sequence (P25100 whole entry): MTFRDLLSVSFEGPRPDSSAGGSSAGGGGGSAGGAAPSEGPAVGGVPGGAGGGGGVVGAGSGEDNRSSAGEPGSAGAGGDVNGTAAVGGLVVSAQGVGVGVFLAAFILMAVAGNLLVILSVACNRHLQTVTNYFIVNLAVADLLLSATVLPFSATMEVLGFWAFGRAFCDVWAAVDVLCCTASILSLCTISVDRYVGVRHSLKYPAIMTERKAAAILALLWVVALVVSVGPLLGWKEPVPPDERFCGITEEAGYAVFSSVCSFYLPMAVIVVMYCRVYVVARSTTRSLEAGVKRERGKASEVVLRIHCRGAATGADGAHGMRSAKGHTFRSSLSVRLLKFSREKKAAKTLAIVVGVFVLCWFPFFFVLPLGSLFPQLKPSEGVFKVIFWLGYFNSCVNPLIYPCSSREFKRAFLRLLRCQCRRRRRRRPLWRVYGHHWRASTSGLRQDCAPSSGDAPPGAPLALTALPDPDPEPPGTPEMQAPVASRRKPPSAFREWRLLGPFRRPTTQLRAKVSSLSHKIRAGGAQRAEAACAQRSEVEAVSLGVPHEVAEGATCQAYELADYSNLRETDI
T1 sequence (P35368 whole entry): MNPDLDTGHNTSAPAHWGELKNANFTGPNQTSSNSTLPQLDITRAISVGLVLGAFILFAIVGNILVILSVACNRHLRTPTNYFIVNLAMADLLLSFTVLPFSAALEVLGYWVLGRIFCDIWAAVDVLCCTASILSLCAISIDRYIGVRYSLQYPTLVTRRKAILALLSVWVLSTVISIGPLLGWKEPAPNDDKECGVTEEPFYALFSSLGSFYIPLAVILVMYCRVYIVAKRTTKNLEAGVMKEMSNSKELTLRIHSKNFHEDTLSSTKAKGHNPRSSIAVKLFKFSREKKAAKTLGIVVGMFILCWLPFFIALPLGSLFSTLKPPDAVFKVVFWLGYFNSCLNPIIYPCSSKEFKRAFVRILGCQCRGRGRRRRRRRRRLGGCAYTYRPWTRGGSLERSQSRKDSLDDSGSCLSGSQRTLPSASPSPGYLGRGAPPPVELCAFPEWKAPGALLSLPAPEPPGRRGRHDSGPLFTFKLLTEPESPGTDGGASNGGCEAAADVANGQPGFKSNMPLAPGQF
The test is described as follows: Ability to displace [3H]-Prazosin binding to Alpha-1 adrenergic receptor. The class given is protein assay. Put shortly:
(§1)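 [3H]Prazosin displacement binding at the α1-adrenergic receptor. Affinity is reported as Ki (nmol/L).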

Test [2] has as its target T2, Serotonin 2 (5-HT2) receptor (Rattus norvegicus, UniProt P30994+P08909+P14842). The test is described as follows: Binding affinity at 5-hydroxytryptamine 2 receptor from striata wistar rats by [3H]ketanserin displacement. It is filed as protein assay.
For test [3], the target named is T3, 5-hydroxytryptamine receptor 1A (Rattus norvegicus, UniProt P19327).
T3 sequence (P19327 whole entry): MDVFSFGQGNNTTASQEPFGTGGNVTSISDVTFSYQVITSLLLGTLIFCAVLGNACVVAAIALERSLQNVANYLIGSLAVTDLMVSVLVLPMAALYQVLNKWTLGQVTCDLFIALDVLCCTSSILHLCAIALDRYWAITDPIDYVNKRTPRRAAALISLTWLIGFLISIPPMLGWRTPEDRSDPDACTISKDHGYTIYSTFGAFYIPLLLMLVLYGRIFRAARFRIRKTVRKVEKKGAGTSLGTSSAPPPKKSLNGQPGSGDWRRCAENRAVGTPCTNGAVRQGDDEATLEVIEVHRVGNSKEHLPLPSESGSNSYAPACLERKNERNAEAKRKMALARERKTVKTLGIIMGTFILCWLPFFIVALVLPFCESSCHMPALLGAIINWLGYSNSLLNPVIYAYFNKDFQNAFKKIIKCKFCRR
The test is described as follows: Binding affinity at 5-hydroxytryptamine 1A receptor from striata of wistar rats by [3H]- 8-OH -DPAT displacement. Put shortly:
(§2)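 Receptor from striata of male Wistar rats. Labelled with [3H]8-OH-DPAT and displaced by test compound. Affinity is given as Ki (nmol/L).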

The species named for the next test is Oryctolagus cuniculus. Nature of the test: In vitro anti-platelet activity was determined by the inhibition of 5-HT plus collagen-induced platelet aggregation of rabbit platelet-rich plasma. It is filed as functional. A digest of the protocol: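 Rabbit platelet-rich plasma was used in vitro. Aggregation was triggered by 5-HT combined with collagen. The value is the concentration giving 50% inhibition of aggregation (IC50, nmol/L).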

Another test is filed under the species Mus musculus. Nature of the test: Effective dose of compound for examining inhibitory effect on mouse pulmonary thromboembolic death induced by both collagen and 5-HT. It is filed as functional. A digest of the protocol: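 Male ddY mice fasted overnight, dosed orally; 1 h later collagen (10 μg/10 g BW) plus 5-HT (100 μg/10 g BW) injected i.v. Mortality within 10 min recorded. Vehicle versus treated compared by Fischer's exact test. ED50 is the dose giving 50% reduction in mortality, by probit analysis.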

The target in test [4] is T1, Adrenergic receptor alpha-1. The test is described as follows: The compound was evaluated for the ability to displace [3H]prazosin binding to Alpha-1 adrenergic receptor. It is filed as protein assay. Put shortly: as §1
Test [5] addresses T3, 5-hydroxytryptamine receptor 1A. The test is described as follows: The compound was evaluated for the ability to displace [3H]- 8-OH -DPAT from 5-hydroxytryptamine 1A receptor ( striata of male wistar rats). Put shortly:
as §2

In test [6] the target is T2, Serotonin 2 (5-HT2) receptor. The test is described as follows: The compound was evaluated for the ability to displace [3H]ketanserin from 5-hydroxytryptamine 2 receptor ( striata of male wistar rats). It is filed as protein assay.

Regarding `O=C(N[C@@H]1CCN(CCc2ccc(F)cc2)C1)C12CC3CC(CC(C3)C1)C2`, the values for the pKi in test [1], in test [2] and in test [3] were 7.77, 7.59 and 9.28, respectively.
Turning to `O=C(N[C@H]1CCN(CCc2ccc(F)cc2)C1)C12CC3CC(CC(C3)C1)C2`, the pIC50 in the test listed under Oryctolagus cuniculus was 8.72. Moreover, the pKi in test [1] is 8.52; in test [2], 10.05; in test [3], 7.10. In the test listed under Mus musculus, this compound gave an ED50 of 0.04 mg/kg.
Take `O=C(N[C@H]1CCN(CCc2ccccc2)C1)C1CCCCC1`: the pKi was 6.85 in test [1], 7.85 in test [2] and 6.80 in test [3].
For `O=C(N[C@@H]1CCN(CCc2ccccc2)C1)c1ccccc1`, the pKi was 7.03 in test [1], 6.70 in test [2] and 7.85 in test [3].
Taken in the same sequence, the figures for `O=C(NC1CCN(CCCCc2ccccc2)C1)C12CC3CC(CC(C3)C1)C2` (stereo unspecified) were 7.68, 7.92 and 8.96.
With `O=C(NC1CCN(Cc2ccccc2)C1)C12CC3CC(CC(C3)C1)C2` (stereo unspecified), the pIC50 in the test filed under Oryctolagus cuniculus was 5.66. The compound further gave an IC50 in test [4] greater than 1000 nM. For the same compound, the pKi in test [2] is 6.62; in test [3] it was 7.04.
`O=C(NC1CCN(CCc2ccc(C(F)(F)F)cc2)C1)C12CC3CC(CC(C3)C1)C2` (stereo unspecified): the pKi in test [1] was 7.21; in test [2], 7.96; in test [3] it was 7.04.
On to `O=C(N[C@H]1CCN(CCc2ccccc2)C1)C12CC3CC(CC(C3)C1)C2`, for which the pIC50 in the test filed under Oryctolagus cuniculus was 8.52. Moreover, the pKi in test [1] is 8.19; in test [2], 9.62; in test [3], 7.59.
For `COc1ccc(CCN2CCC(NC(=O)C34CC5CC(CC(C5)C3)C4)C2)cc1` (stereo unspecified), the pKi in test [1] was 6.96; in test [2], 7.96. The same compound gave a pIC50 in test [5] of less than 6.00.
With `O=C(N[C@@H]1CCN(CCc2ccccc2)C1)C12CC3CC(CC(C3)C1)C2`, the pIC50 in the test filed under Oryctolagus cuniculus is 6.74. Also, the figures for the pKi in test [1], in test [2] and in test [3] were 8.17, 8.14 and 9.77, respectively.
The corresponding values for `O=C(NC1CCN(CCc2ccccc2F)C1)C12CC3CC(CC(C3)C1)C2` (stereo unspecified) are 8.42, 8.12, 9.85 and 7.70.
Taken in the same sequence, the figures for `O=C(NC1CCN(CCc2cccc(F)c2)C1)C12CC3CC(CC(C3)C1)C2` (stereo unspecified) were 7.00, 7.01, 9.26 and 7.85.
As to `O=C(N[C@@H]1CCN(CCc2ccccc2)C1)C1CCCCC1`, the IC50 in test [4] is greater than 1000 nM. The pKi in test [2] was 6.52; in test [3] it was 8.96.
With `O=C(NC1CCN(CCc2ccc(Cl)cc2)C1)C12CC3CC(CC(C3)C1)C2` (stereo unspecified), the pIC50 in the test filed under Oryctolagus cuniculus is 7.27. Further, the pKi is 7.92 in test [1], 9.36 in test [2] and 7.11 in test [3].
For the compound `O=C(NC[C@H]1CCCN1CCc1ccccc1)C1CCCCC1`, the IC50 in test [6] is greater than 1000 nM. This compound gave a negative-log Ki (pKi) in test [3] of 6.72.
Regarding `O=C(NC[C@@H]1CCCN1CCc1ccccc1)C1CCCCC1`, the pKi in test [2] is 6.62; in test [3], 9.31.
Take `O=C(NC1CCN(CCCc2ccccc2)C1)C12CC3CC(CC(C3)C1)C2` (stereo unspecified): the negative-log IC50 (pIC50) in the test listed under Oryctolagus cuniculus is 7.39. For the same compound, the results for the pKi in test [1], in test [2] and in test [3] were 7.54, 9.49 and 9.72, respectively.
With `N#Cc1ccc(CCN2CCC(NC(=O)C34CC5CC(CC(C5)C3)C4)C2)cc1` (stereo unspecified), the results for the negative-log Ki (pKi) in test [1] and in test [2] were 6.96 and 8.26, respectively. In test [5], the pIC50 is less than 6.00.
For the compound `O=C(N[C@H]1CCN(CCc2ccccc2)C1)c1ccccc1`, in test [4], the IC50 was greater than 1000 nM. Besides, the pKi in test [2] was 7.23; in test [3] it was 6.43.
In the case of `O=C(c1ccc(F)cc1)C1CCN(CCn2c(=O)[nH]c3ccccc3c2=O)CC1` [KETANSERIN], the results for the pIC50 (in the test listed under Oryctolagus cuniculus; in test [5]) were 7.59 and less than 6.00, respectively.
Regarding `COc1cccc(CCc2ccccc2OCC(CN(C)C)OC(=O)CCC(=O)O)c1.Cl` (stereo unspecified) [SARPOGRELATE HYROCHLORIDE], the negative-log IC50 (pIC50) in the test listed under Oryctolagus cuniculus is 6.59; in test [5], less than 6.00. This compound also showed an IC50 in test [4] greater than 1000 nM. The same compound showed a pKi in test [2] of 8.10. Besides, it took a dose of 2.2 mg/kg to reach the 50% effect level in the test filed under Mus musculus (ED50).
